Activity calls are given as the source filed them. No cut-off for these calls is given here. Some results are limits rather than exact numbers.

In general, IC50 refers to the midpoint of a concentration-inhibition curve.

JNK1/JNK2 (Mus musculus), sequence (Q91Y86 whole entry, looked up): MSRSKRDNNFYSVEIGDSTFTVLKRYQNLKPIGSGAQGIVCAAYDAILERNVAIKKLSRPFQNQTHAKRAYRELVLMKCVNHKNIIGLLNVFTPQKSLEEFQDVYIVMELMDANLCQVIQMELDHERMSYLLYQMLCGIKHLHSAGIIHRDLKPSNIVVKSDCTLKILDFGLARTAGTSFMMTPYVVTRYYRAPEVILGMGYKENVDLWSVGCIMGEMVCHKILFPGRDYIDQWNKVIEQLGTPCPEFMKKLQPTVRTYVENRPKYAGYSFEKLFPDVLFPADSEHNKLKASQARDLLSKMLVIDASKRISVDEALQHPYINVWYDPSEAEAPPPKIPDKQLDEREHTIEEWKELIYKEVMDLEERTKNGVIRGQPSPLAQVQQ
JNK1/JNK2 (Mus musculus), sequence (Q9WTU6 whole entry, looked up): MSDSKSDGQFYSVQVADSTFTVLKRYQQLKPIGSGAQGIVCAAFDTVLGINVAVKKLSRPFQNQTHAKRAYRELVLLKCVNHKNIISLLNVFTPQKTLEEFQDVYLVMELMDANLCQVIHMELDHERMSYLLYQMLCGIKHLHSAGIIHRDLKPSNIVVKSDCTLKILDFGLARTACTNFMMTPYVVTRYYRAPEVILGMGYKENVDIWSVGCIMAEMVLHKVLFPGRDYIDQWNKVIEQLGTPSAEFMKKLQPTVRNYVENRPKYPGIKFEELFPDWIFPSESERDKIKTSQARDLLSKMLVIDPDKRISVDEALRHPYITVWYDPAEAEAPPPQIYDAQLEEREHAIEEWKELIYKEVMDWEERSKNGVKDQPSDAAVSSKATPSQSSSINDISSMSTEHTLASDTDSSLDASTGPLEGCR

The subject of one data set is RAW264.7. As to the kind of experiment: Antiinflammatory activity in mouse RAW264.7 cells assessed as inhibition of IL-1beta release at 10 uM after 24 hrs by ELISA. Format: functional, cell-based.
Conditions: not given
A digest of the protocol:
(§1)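 RAW 264.7 cells were preincubated 2 h with compound (5–20 μM), then stimulated with LPS (1 μg/mL) for 24 h. IL-1β release was measured by ELISA and compared with LPS-stimulated and unstimulated cells. Data come from at least three independent experiments, each run in duplicate.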
In general terms: ELISA stands for enzyme-linked immunosorbent assay.
`Oc1c2ccccc2c2c3c(cccc13)N=N2`: the inhibition result was “Active”.

Take `COc1cccc(-c2cc(=O)c3ccccc3o2)c1N`: the inhibition entry is “inactive”.

For `C[S+]([O-])c1ccc(-c2nc(-c3ccc(F)cc3)c(-c3ccncc3)[nH]2)cc1` (stereo unspecified), the inhibition entry was “Active”.

The test system of a further data set is RAW264.7. As to the kind of experiment: Antiinflammatory activity in mouse RAW264.7 cells assessed as inhibition of LPS-induced NO production treated 2 hrs before LPS challenge measured after 24 hrs.
Conditions: not given
The data set is classed as functional, cell-based. The gist of the method: (§2)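 Cells were pretreated with compound for 2 h before LPS (1 μg/mL), then incubated 24 h. NO production was determined by nitrite/nitrate assay and expressed as a percentage of LPS-stimulated cells (means, SEM). IC50 is the concentration giving 50% inhibition of NO production. Data come from at least three independent experiments, each run in duplicate.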
Consider `COc1cc(OC)cc([C@@H]2C(O)c3cc(OC)cc(OC)c3[C@H]2c2ccccc2)c1` (stereo partly specified), for which the inhibition entry was “Dose-dependent effect”.

The same data set, now with this note: Mus musculus, RAW264.7; read-out: IC50.
As to `COc1ccc([C@@H]2c3c(OC)cc(OC)cc3/C(=C/c3ccc(C)cc3)[C@H]2c2cc(OC)cc(OC)c2)cc1`, the IC50 is greater than 200 µM.

`COc1ccc([C@@H]2c3c(OC)cc(OC)cc3/C(=C/c3ccccc3)[C@H]2c2cc(OC)cc(OC)c2)cc1`: the IC50 is greater than 200 µM.

Consider `Oc1ccc([C@@H]2c3c(O)cc(O)cc3[C@H]3[C@H](c4ccc(O)cc4)c4c(O)cc(O)cc4[C@@H]23)cc1` (relative stereo) [PALLIDOL], for which the IC50 is greater than 200 µM.

As for `COc1ccc(C(O)C2c3cc(OC)cc(OC)c3[C@@H](c3ccccc3)[C@@H]2c2cc(OC)cc(OC)c2)cc1` (stereo partly specified), the IC50 is 16.5 µM.

Consider `COc1ccc([C@@H]2c3c(OC)cc(OC)cc3C(C(O)c3ccc(C)cc3)[C@H]2c2cc(OC)cc(OC)c2)cc1` (stereo partly specified), for which the IC50 is 26.5 µM.

Consider `COc1ccc(/C=C2/c3cc(OC)cc(OC)c3[C@@H](c3ccccc3)[C@@H]2c2cc(OC)cc(OC)c2)cc1`, for which the concentration for half-maximal inhibition (IC50) is greater than 200 µM.

Consider `COc1cc(OC)cc([C@@H]2/C(=C\c3ccccc3)c3cc(OC)cc(OC)c3[C@H]2c2ccccc2)c1`, for which the IC50 is greater than 200 µM.

For the compound `COc1cc(OC)cc([C@@H]2C(=O)c3cc(OC)cc(OC)c3[C@H]2c2ccc(F)cc2)c1`, the IC50 is 44.8 µM.

`COc1ccc([C@@H]2c3c(OC)cc(OC)cc3C(O)[C@H]2c2cc(OC)cc(OC)c2)cc1` (stereo partly specified): the IC50 came to 7.87 µM.

Turning to `COc1cc(OC)cc([C@@H]2C(C(O)c3ccccc3)c3cc(OC)cc(OC)c3[C@H]2c2ccccc2)c1` (stereo partly specified), the IC50 turned out to be 21.6 µM.

For the compound `COc1cc(OC)cc([C@@H]2C(SCc3ccccc3)c3cc(OC)cc(OC)c3[C@H]2c2ccccc2)c1` (stereo partly specified), the IC50 was greater than 200 µM.

`COc1cc(OC)cc([C@@H]2C(O)c3cc(OC)cc(OC)c3[C@H]2c2ccccc2)c1` (stereo partly specified): the IC50 amounted to 3.38 µM.

Regarding `COc1ccc([C@@H]2c3c(OC)cc(OC)cc3[C@H]3[C@H](c4ccc(OC)cc4)c4c(OC)cc(OC)cc4[C@@H]23)cc1`, the IC50 is greater than 200 µM.

Consider `COc1ccc([C@@H]2c3c(OC)cc(OC)cc3C(C(O)c3ccccc3)[C@H]2c2cc(OC)cc(OC)c2)cc1` (stereo partly specified), for which the IC50 was greater than 200 µM.

The next data set deals with RAW264.7. As to the kind of experiment: Antiinflammatory activity in mouse RAW264.7 cells assessed as inhibition of LPS-induced iNOS expression at 20 uM after 24 hrs by Western blot analysis. The data set is classed as functional, cell-based.
Conditions: not given
A digest of the protocol: (§3)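 Western blot quantitation of iNOS protein, with β-actin as loading control. RAW 264.7 cells were given a 2 h compound pretreatment (5–20 μM), then 1 μg/mL LPS for 24 h. Data come from at least three independent experiments, each performed in duplicate.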
For orientation: In western blotting, separated proteins are transferred to a membrane and probed.
With `COc1cc(OC)cc([C@@H]2C(O)c3cc(OC)cc(OC)c3[C@H]2c2ccccc2)c1` (stereo partly specified), the inhibition entry was “Active”.

The test system of a further data set is RAW264.7. As to the kind of experiment: Antiinflammatory activity in mouse RAW264.7 cells assessed as LPS-induced NO production at 10 uM treated 2 hrs before LPS challenge measured after 24 hrs.
Conditions: not given
Regarding `COc1ccc([C@@H]2c3c(OC)cc(OC)cc3/C(=C/c3ccc(C)cc3)[C@H]2c2cc(OC)cc(OC)c2)cc1`, the NO production % at 10 µM stood at 99.2%.

Regarding `COc1ccc([C@@H]2c3c(OC)cc(OC)cc3/C(=C/c3ccccc3)[C@H]2c2cc(OC)cc(OC)c2)cc1`, the NO production % at 10 µM is 88.2%.

For the compound `Oc1ccc([C@@H]2c3c(O)cc(O)cc3[C@H]3[C@H](c4ccc(O)cc4)c4c(O)cc(O)cc4[C@@H]23)cc1` (relative stereo) [PALLIDOL], the NO production % at 10 µM amounted to 89.3%.

On to `COc1ccc(C(O)C2c3cc(OC)cc(OC)c3[C@@H](c3ccccc3)[C@@H]2c2cc(OC)cc(OC)c2)cc1` (stereo partly specified), for which the NO production % at 10 µM was 67.8%.

Regarding `COc1ccc([C@@H]2c3c(OC)cc(OC)cc3C(C(O)c3ccc(C)cc3)[C@H]2c2cc(OC)cc(OC)c2)cc1` (stereo partly specified), the NO production % at 10 µM turned out to be 63.5%.

For the compound `COc1ccc(/C=C2/c3cc(OC)cc(OC)c3[C@@H](c3ccccc3)[C@@H]2c2cc(OC)cc(OC)c2)cc1`, the NO production % at 10 µM came to 84.3%.

Regarding `COc1cc(OC)cc([C@@H]2/C(=C\c3ccccc3)c3cc(OC)cc(OC)c3[C@H]2c2ccccc2)c1`, the NO production % at 10 µM came to 108%.

`COc1cc(OC)cc([C@@H]2C(=O)c3cc(OC)cc(OC)c3[C@H]2c2ccc(F)cc2)c1`: the NO production % at 10 µM was determined as 57.4%.

`COc1ccc([C@@H]2c3c(OC)cc(OC)cc3C(O)[C@H]2c2cc(OC)cc(OC)c2)cc1` (stereo partly specified): the NO production % at 10 µM came out at 58.3%.

On to `COc1cc(OC)cc([C@@H]2C(C(O)c3ccccc3)c3cc(OC)cc(OC)c3[C@H]2c2ccccc2)c1` (stereo partly specified), for which the NO production % at 10 µM turned out to be 59.5%.

`COc1cc(OC)cc([C@@H]2C(SCc3ccccc3)c3cc(OC)cc(OC)c3[C@H]2c2ccccc2)c1` (stereo partly specified): the NO production % at 10 µM was found to be 75.9%.

As to `COc1cc(OC)cc([C@@H]2C(O)c3cc(OC)cc(OC)c3[C@H]2c2ccccc2)c1` (stereo partly specified), the NO production % at 10 µM is 49.5%.

`COc1ccc([C@@H]2c3c(OC)cc(OC)cc3[C@H]3[C@H](c4ccc(OC)cc4)c4c(OC)cc(OC)cc4[C@@H]23)cc1`: the NO production % at 10 µM was found to be 80.2%.

On to `COc1ccc([C@@H]2c3c(OC)cc(OC)cc3C(C(O)c3ccccc3)[C@H]2c2cc(OC)cc(OC)c2)cc1` (stereo partly specified), for which the NO production % at 10 µM was determined as 75.4%.

In another data set the test system is RAW264.7. Put plainly: Antiinflammatory activity in mouse RAW264.7 cells assessed as inhibition of LPS-induced iNOS protein expression incubated for 2 hrs prior to LPS challenge measured after 24 hrs by Western blot analysis. Format: functional, cell-based.
Conditions: not given
The gist of the method:
as §3
Turning to `COc1cc(OC)cc([C@@H]2C(O)c3cc(OC)cc(OC)c3[C@H]2c2ccccc2)c1` (stereo partly specified), the inhibition entry was “Dose-dependent effect”.

Another data set has as its target MAP kinase p38 (Mus musculus) (UniProt P47811+O08911+Q9WUI1+Q9Z1B7). Put plainly: Inhibition of LPS-induced p38 MAPK phosphorylation in mouse RAW264.7 cells after 45 mins by Western blot analysis. The data set is classed as cell-based.
Conditions: not given
A digest of the protocol:
(§4)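 Phosphorylation of p38, JNK1/2 and ERK1/2 was detected by Western blot 45 min after LPS stimulation of RAW 264.7 cells. Each phospho-band was quantified against its total kinase as loading control. Data come from at least three independent experiments, each run in duplicate.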
In the case of `COc1cc(OC)cc([C@@H]2C(O)c3cc(OC)cc(OC)c3[C@H]2c2ccccc2)c1` (stereo partly specified), the inhibition entry was “Dose-dependent effect”.

Another data set has as its system RAW264.7. Put plainly: Antiinflammatory activity in mouse RAW264.7 cells assessed as inhibition of LPS-induced NO production at 10 uM treated 2 hrs before LPS challenge measured after 24 hrs. Format: functional.
Conditions: not given
The gist of the method: as §2
As for `Oc1c2ccccc2c2c3c(cccc13)N=N2`, the inhibition entry was “Active”.

On to `COc1cccc(-c2cc(=O)c3ccccc3o2)c1N`, for which the inhibition entry is “inactive”.

With `C[S+]([O-])c1ccc(-c2nc(-c3ccc(F)cc3)c(-c3ccncc3)[nH]2)cc1` (stereo unspecified), the inhibition entry was “Active”.

The next data set concerns the target JNK1/JNK2 (Mus musculus) (UniProt Q91Y86+Q9WTU6). Put plainly: Inhibition of LPS-induced JNK1/2 phosphorylation in mouse RAW264.7 cells after 45 mins by Western blot analysis. Format: cell-based.
Conditions: not given
The gist of the method:
as §4
`COc1cc(OC)cc([C@@H]2C(O)c3cc(OC)cc(OC)c3[C@H]2c2ccccc2)c1` (stereo partly specified): the inhibition entry is “Dose-dependent effect”.

The test system of another data set is RAW264.7. As to the kind of experiment: Antiinflammatory activity in mouse RAW264.7 cells assessed as inhibition of IL-1beta release at 20 uM after 24 hrs by ELISA. The data set is classed as functional, cell-based.
Conditions: not given
A digest of the protocol: as §1
`COc1cc(OC)cc([C@@H]2C(O)c3cc(OC)cc(OC)c3[C@H]2c2ccccc2)c1` (stereo partly specified): the inhibition entry was “Active”.

A further data set has as its system RAW264.7. Put plainly: Cytotoxicity against mouse RAW264.7 cells up to 20 uM. Format: cell-based.
Conditions: not given
Take `COc1cc(OC)cc([C@@H]2C(O)c3cc(OC)cc(OC)c3[C@H]2c2ccccc2)c1` (stereo partly specified): the Activity entry is “Non-toxic”.

Another data set concerns RAW264.7. Put plainly: Antiinflammatory activity in mouse RAW264.7 cells assessed as inhibition of LPS-induced NO production at 20 uM treated 2 hrs before LPS challenge measured after 24 hrs. The data set is classed as functional, cell-based.
Conditions: not given
A digest of the protocol: as §2
Regarding `COc1cc(OC)cc([C@@H]2C(O)c3cc(OC)cc(OC)c3[C@H]2c2ccccc2)c1` (stereo partly specified), the inhibition result was “Active”.

The next data set has as its system RAW264.7. Put plainly: Antiinflammatory activity in mouse RAW264.7 cells assessed as inhibition of LPS-induced iNOS expression at 10 uM after 24 hrs by Western blot analysis.
Conditions: not given
Format: functional, cell-based. The gist of the method: as §3
As to `Oc1c2ccccc2c2c3c(cccc13)N=N2`, the inhibition entry was “Active”.

For `COc1cccc(-c2cc(=O)c3ccccc3o2)c1N`, the inhibition entry is “inactive”.

As for `C[S+]([O-])c1ccc(-c2nc(-c3ccc(F)cc3)c(-c3ccncc3)[nH]2)cc1` (stereo unspecified), the inhibition entry was “Active”.

Another data set deals with RAW264.7. Put plainly: Antiinflammatory activity in mouse RAW264.7 cells assessed as inhibition of LPS-induced IL-1beta release incubated for 2 hrs prior to LPS challenge measured after 24 hrs by ELISA. The data set is classed as functional, cell-based.
Conditions: not given
The gist of the method:
as §1
As for `COc1cc(OC)cc([C@@H]2C(O)c3cc(OC)cc(OC)c3[C@H]2c2ccccc2)c1` (stereo partly specified), the inhibition entry was “Dose-dependent effect”.

These data come from ChEMBL document CHEMBL2406927, “Inhibitory effect of resveratrol dimerized derivatives on nitric oxide production in lipopolysaccharide-induced RAW 264.7 cells” (Bioorg Med Chem Lett, 2013).
